Starred links: 1 amine or outer side, 2 acyl side, 3 side chain; linkers in the order of their positions; H or OH if unused. Positions of bridges follow the written chain, without caps; N, C: chain ends. Non-standard residues stand in square brackets, D forms with d. Residues, ends and D or L forms follow the SMILES beside them. No end group written: not given here. *: point of attachment. X1 = NC(=O)CC[C@@H]1NC(=O)[C@H](CO)N=C1N[C@@H](CO)C(=O)*; X2 = NC(=O)C[C@H](N[*:1])c1nc(C(=O)[*:2])cs1; X4 = NC(=O)C[C@H](N[*:1])c1nc(C(=O)[*:2])co1; X3 = O=C(c1csc([C@H](CO)N[*:1])n1)[*:2]
How the values were obtained:
[1] = tested on: E. coli ΔsbmA cells (JW0368) expressing SbmA mutants; type: cell-based, Escherichia coli; conditions: for antibiotic sensitivity of cells carrying SbmA Tyr116 mutation: Tyr116 (potential periplasmic gate) mutant
BacA = target: T1, BacA (Rhizobium meliloti, UniProt Q08120); experiment: Microscale thermophoresis; type: binding, Sinorhizobium meliloti; conditions: BacA-ND complex; MST
T1 sequence (Q08120 1-420): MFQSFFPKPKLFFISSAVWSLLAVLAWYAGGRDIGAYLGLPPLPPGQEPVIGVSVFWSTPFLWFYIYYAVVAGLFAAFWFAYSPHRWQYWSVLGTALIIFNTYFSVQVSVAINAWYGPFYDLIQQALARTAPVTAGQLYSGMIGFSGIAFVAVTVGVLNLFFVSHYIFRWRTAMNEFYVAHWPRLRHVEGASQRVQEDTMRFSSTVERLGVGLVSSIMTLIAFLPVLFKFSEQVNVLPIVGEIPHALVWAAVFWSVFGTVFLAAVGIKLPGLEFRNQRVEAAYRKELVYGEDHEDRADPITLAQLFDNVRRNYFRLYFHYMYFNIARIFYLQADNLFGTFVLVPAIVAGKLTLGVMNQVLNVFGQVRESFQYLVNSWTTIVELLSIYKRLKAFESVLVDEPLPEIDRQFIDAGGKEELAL
How it was run: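 Purified protein mixed into DDM-solubilized lipid (7.5 mM lipid, 33 mM DDM) for 30 min at 28°C. Alexa Fluor 647–labeled MSP1E3D1 (S22C/A121C) added, then Amberlite XAD-2 overnight at 28°C, and nanodiscs purified by SEC. Labeled nanodiscs (20 nM) incubated 15 min in the dark with test compound in 20 mM K-Hepes pH 8, 150 mM KCl, 0.005% Tween 20 (DMSO 1.25% final). Kd from a 1:1 fit of the MST signal, three independent measurements.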

[2] = target: Escherichia coli inner membrane transporter SbmA (E. coli) (UniProt P0AFY6); experiment: MST
cryo-EM structure [3] = target: the molecule itself; experiment: cryo-EM structure
cryo-EM structure [4] = target: the molecule itself; experiment: cryo-EM structure; remark: listed apart in the source

CC(C)C[C@H](NC(=O)CNC(=O)CNC(=O)[C@@H](NC(=O)c1csc([C@H](CC(N)=O)NC(=O)[C@H](C)NC(=O)[C@H](CO)NC(=O)c2coc([C@H](CC(N)=O)NC(=O)[C@H](CO)NC(=O)c3csc([C@H](CO)NC(=O)[C@H](C)NC(=O)c4csc([C@H](CC(N)=O)NC(=O)CNC(=O)[C@@H]5CCCN5C(=O)[C@H](CO)NC5=N[C@@H](CO)C(=O)N[C@H]5CCC(N)=O)n4)n3)n2)n1)[C@@H](C)O)C(=O)O [KLB, klebsazolicin] (X1-PG[X2]A[X3]S[X4]SA[X2]TGGL-OH; C-terminus assumed)
antibiotic sensitivity of cells carrying SbmA Tyr116 mutation [1]: resistant

bleomycin
Kd (BacA): 19 ± 11 nM | antibiotic sensitivity of cells carrying SbmA Tyr116 mutation [1]: slightly increased sensitivity | antibiotic sensitivity of cells carrying SbmA Tyr368Ala mutant ([1]; Tyr368Ala (first internal gate) mutant): additionally sensitized

klebsazolicin (peptide)
Kd [2]: 849 nM

microcin J25 (GGAGHVPEYFVGIGTPISFYG; lactam N-8; ends not checked; UniProt Q9X2V7 38-58, looked up) [MccJ25]
antibiotic sensitivity of cells carrying SbmA Tyr116 mutation [1]: resistant

B1: Escherichia coli inner membrane transporter SbmA (natural protein, E. coli)
chain: MFKSFFPKPGTFFLSAFVWALIAVIFWQAGGGDWVARITGASGQIPISAARFWSLDFLIFYAYYIVCVGLFALFWFIYSPHRWQYWSILGTALIIFVTWFLVEVGVAVNAWYAPFYDLIQTALSSPHKVTIEQFYREVGVFLGIALIAVVISVLNNFFVSHYVFRWRTAMNEYYMANWQQLRHIEGAAQRVQEDTMRFASTLENMGVSFINAIMTLIAFLPVLVTLSAHVPELPIIGHIPYGLVIAAIVWSLMGTGLLAVVGIKLPGLEFKNQRVEAAYRKELVYGEDDATRATPPTVRELFSAVRKNYFRLYFHYMYFNIARILYLQVDNVFGLFLLFPSIVAGTITLGLMTQITNVFGQVRGAFQYLINSWTTLVELMSIYKRLRSFEHELDGDKIQEVTHTLS
stoichiometry N (cryo-EM structure [3]): 2

B2: BacA from Sinorhizobium meliloti (natural protein, S. meliloti, UniProt Q08120 1-420, looked up)
chain: MFQSFFPKPKLFFISSAVWSLLAVLAWYAGGRDIGAYLGLPPLPPGQEPVIGVSVFWSTPFLWFYIYYAVVAGLFAAFWFAYSPHRWQYWSVLGTALIIFNTYFSVQVSVAINAWYGPFYDLIQQALARTAPVTAGQLYSGMIGFSGIAFVAVTVGVLNLFFVSHYIFRWRTAMNEFYVAHWPRLRHVEGASQRVQEDTMRFSSTVERLGVGLVSSIMTLIAFLPVLFKFSEQVNVLPIVGEIPHALVWAAVFWSVFGTVFLAAVGIKLPGLEFRNQRVEAAYRKELVYGEDHEDRADPITLAQLFDNVRRNYFRLYFHYMYFNIARIFYLQADNLFGTFVLVPAIVAGKLTLGVMNQVLNVFGQVRESFQYLVNSWTTIVELLSIYKRLKAFESVLVDEPLPEIDRQFIDAGGKEELAL
binding result (cryo-EM structure [4]): binds

— PMC8442886 (Science Advances, 2021)
